Measurements reported in ChEMBL document CHEMBL5724801, “EUbOPEN Chemogenomics Library - Multiplex” (2024).
Several values for one entry are separate records, joined by “and”; a condition that tells them apart may be missing. Equal entries are not always repeated.

Test system: HEK-293T
Experiment: Multiplex assay against HEK293T
Type: toxicity, cell-based
Conditions: human
Procedure, shortened: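 Imaging took place on a CQ1 microscope at 37°C and 5% CO2 once compound had been added to live cells stained at seeding with Hoechst33342, BioTracker Green Microtubule Cytoskeleton Dye, MitoTracker Red and Annexin V Alexa Fluor 680. CellPathfinder machine-learning gating classed cells as Hoechst high-intensity objects or normal cells, classed normal cells as having healthy, pyknosed or fragmented nuclei, and classed pyknosed cells as mitotic or apoptotic. Tubulin, mitochondrial-mass and membrane-permeability phenotypes are per cents of the healthy-nucleus cells.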

[1] = 12 h, 1 µM, compound concentration 1 uM
[2] = 12 h, 10 µM, compound concentration 10 uM
[3] = 24 h, 1 µM, compound concentration 1 uM
[4] = 24 h, 10 µM, compound concentration 10 uM
[5] = 48 h, 1 µM, compound concentration 1 uM
[6] = 48 h, 10 µM, compound concentration 10 uM

O=C(Nc1ccccc1Cl)c1cnc2ccc(C3CCNCC3)cn12.O=C(O)C(=O)O
Population Apoptotic (%) [1]: 13.38% and 9.73% | Population Fragmented Nuclei (%) [1]: 1.98% and 9.79% | Population Hoechst High Intensity Objects (%) [1]: 0.39% and 0% | Population Membrane Permeable-Phenotype (%) [1]: 1.89% and 0% | Population Mitotic Cells (%) [1]: 86.62% and 90.27% | Population Normal (%) [1]: 99.61% and 100% | Population Pyknosed Nuclei (%) [1]: 56.13% and 79.02% | Population Tubulin-Different-Phenotype (%) [1]: 20.75% and 18.75% | Total Cell Count [1]: 254 and 143 | Population Apoptotic (%) [2]: 16.08% and 15.91% | Population Fragmented Nuclei (%) [2]: 4.31% and 3.38% | Population Hoechst High Intensity Objects (%) [2]: 0.48% and 0% | Population Membrane Permeable-Phenotype (%) [2]: 1.75% and 0% | Population Mitochondria Different-Phenotype (%) [2]: 66.67% and 72.73% | Population Mitotic Cells (%) [2]: 83.92% and 84.09% | Population Normal (%) [2]: 99.52% and 100% | Population Pyknosed Nuclei (%) [2]: 68.42% and 89.19% | Population Tubulin-Different-Phenotype (%) [2]: 52.63% and 54.55% | Total Cell Count [2]: 210 and 148 | Population Apoptotic (%) [3]: 19.23% and 23.68% | Population Fragmented Nuclei (%) [3]: 1.95% and 4.9% | Population Hoechst High Intensity Objects (%) [3]: 0.97% and 0% | Population Membrane Permeable-Phenotype (%) [3]: 0.74% and 4.55% | Population Mitochondria Different-Phenotype (%) [3]: 37.5% and 22.73% | Population Mitotic Cells (%) [3]: 80.77% and 76.32% | Population Normal (%) [3]: 99.03% and 100% | Population Pyknosed Nuclei (%) [3]: 31.71% and 79.72% | Population Tubulin-Different-Phenotype (%) [3]: 31.25% and 22.73% | Total Cell Count [3]: 414 and 143 | Population Apoptotic (%) [4]: 34.45% and 29.91% | Population Fragmented Nuclei (%) [4]: 4.76% and 4% | Population Healthy Nuclei (%) [4]: 43.72% and 18% | Population Hoechst High Intensity Objects (%) [4]: 0% | Population Membrane Permeable-Phenotype (%) [4]: 0.99% and 3.7% | Population Mitochondria Different-Phenotype (%) [4]: 74.26% and 51.85% | Population Mitotic Cells (%) [4]: 65.55% and 70.09% | Population Normal (%) [4]: 100% | Population Pyknosed Nuclei (%) [4]: 51.52% and 78% | Population Tubulin-Different-Phenotype (%) [4]: 81.19% and 40.74% | Total Cell Count [4]: 231 and 150 | Population Apoptotic (%) [5]: 9.3% and 24.49% | Population Fragmented Nuclei (%) [5]: 3.3% and 6.21% | Population Healthy Nuclei (%) [5]: 83.82% and 32.92% | Population Hoechst High Intensity Objects (%) [5]: 0.1% and 0% | Population Membrane Permeable-Phenotype (%) [5]: 2.62% and 1.89% | Population Mitochondria Different-Phenotype (%) [5]: 28.13% and 43.4% | Population Mitotic Cells (%) [5]: 90.7% and 75.51% | Population Normal (%) [5]: 99.9% and 100% | Population Apoptotic (%) [6]: 20% and 23.23% | Population Fragmented Nuclei (%) [6]: 3.53% and 4.03% | Population Healthy Nuclei (%) [6]: 73.65% and 29.53% | Population Hoechst High Intensity Objects (%) [6]: 0.21% and 0% | Population Membrane Permeable-Phenotype (%) [6]: 1.97% and 0% | Population Mitochondria Different-Phenotype (%) [6]: 64.51% and 56.82% | Population Mitotic Cells (%) [6]: 80% and 76.77% | Population Normal (%) [6]: 99.79% and 100% | Population Pyknosed Nuclei (%) [6]: 22.82% and 66.44% | Population Tubulin-Different-Phenotype (%) [6]: 33.24% and 81.82%

O=C1N=C(NCc2cccs2)S/C1=C\c1ccc2ncccc2c1
Population Apoptotic (%) [1]: 11.2% and 8.04% | Population Fragmented Nuclei (%) [1]: 4.18% and 2.19% | Population Hoechst High Intensity Objects (%) [1]: 0% | Population Membrane Permeable-Phenotype (%) [1]: 0% | Population Mitochondria Different-Phenotype (%) [1]: 30.06% and 18.18% | Population Mitotic Cells (%) [1]: 88.8% and 91.96% | Population Normal (%) [1]: 100% | Population Pyknosed Nuclei (%) [1]: 40.19% and 81.75% | Total Cell Count [1]: 311 and 137 | Population Apoptotic (%) [2]: 10.71% and 8.85% | Population Fragmented Nuclei (%) [2]: 2.55% and 5.49% | Population Healthy Nuclei (%) [2]: 68.88% and 25.61% | Population Hoechst High Intensity Objects (%) [2]: 0% | Population Membrane Permeable-Phenotype (%) [2]: 1.48% and 0% | Population Mitochondria Different-Phenotype (%) [2]: 19.26% and 9.52% | Population Mitotic Cells (%) [2]: 89.29% and 91.15% | Population Normal (%) [2]: 100% | Population Pyknosed Nuclei (%) [2]: 28.57% and 68.9% | Population Tubulin-Different-Phenotype (%) [2]: 25.93% and 59.52% | Total Cell Count [2]: 392 and 164 | Population Apoptotic (%) [3]: 19.59% and 9.09% | Population Fragmented Nuclei (%) [3]: 2.82% and 3.6% | Population Healthy Nuclei (%) [3]: 74.35% and 33.09% | Population Hoechst High Intensity Objects (%) [3]: 0% | Population Membrane Permeable-Phenotype (%) [3]: 0.63% and 2.17% | Population Mitochondria Different-Phenotype (%) [3]: 8.54% and 19.57% | Population Mitotic Cells (%) [3]: 80.41% and 90.91% | Population Normal (%) [3]: 100% | Population Pyknosed Nuclei (%) [3]: 22.82% and 63.31% | Population Tubulin-Different-Phenotype (%) [3]: 10.76% and 13.04% | Population Apoptotic (%) [4]: 34.38% and 21.57% | Population Fragmented Nuclei (%) [4]: 2.01% and 4.43% | Population Healthy Nuclei (%) [4]: 73.87% and 31.01% | Population Hoechst High Intensity Objects (%) [4]: 0% | Population Membrane Permeable-Phenotype (%) [4]: 0% and 4.08% | Population Mitochondria Different-Phenotype (%) [4]: 26.19% and 16.33% | Population Mitotic Cells (%) [4]: 65.62% and 78.43% | Population Normal (%) [4]: 100% | Population Pyknosed Nuclei (%) [4]: 24.12% and 64.56% | Population Tubulin-Different-Phenotype (%) [4]: 55.78% and 20.41% | Total Cell Count [4]: 398 and 158 | Population Apoptotic (%) [5]: 12.66% and 16.95% | Population Fragmented Nuclei (%) [5]: 2.96% and 1.01% | Population Healthy Nuclei (%) [5]: 86.89% and 69.35% | Population Hoechst High Intensity Objects (%) [5]: 0% and 0.5% | Population Membrane Permeable-Phenotype (%) [5]: 4.14% and 2.17% | Population Mitochondria Different-Phenotype (%) [5]: 20.41% and 24.64% | Population Mitotic Cells (%) [5]: 87.34% and 83.05% | Population Normal (%) [5]: 100% and 99.5% | Population Pyknosed Nuclei (%) [5]: 10.15% and 29.65% | Population Apoptotic (%) [6]: 37.04% and 39.66% | Population Fragmented Nuclei (%) [6]: 1.79% and 5.23% | Population Healthy Nuclei (%) [6]: 91.3% and 56.86% | Population Hoechst High Intensity Objects (%) [6]: 0% | Population Membrane Permeable-Phenotype (%) [6]: 0.84% and 2.3% | Population Mitochondria Different-Phenotype (%) [6]: 87.68% and 60.92% | Population Mitotic Cells (%) [6]: 62.96% and 60.34% | Population Normal (%) [6]: 100% | Total Cell Count [6]: 391 and 153
